Assays:
[1] = Treatment-emergent adverse events, MAD period and b.i.d. cohort; assay type: in vivo, human
Summary of the method: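 Double-blind, placebo-controlled study in healthy men and nonchildbearing women aged 18–55 y. The SAD period gave one fasted oral dose; the MAD period gave fed dosing q.d. for 10 days, plus a separate b.i.d. cohort. TEAEs, serious AEs and discontinuation AEs were monitored ≥28 days after the last dose. Vital signs, physical exam, 12-lead ECG, hematology, clinical chemistry and urinalysis were also recorded. Data summarized descriptively.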

[2] = test system: CYP1A2, CYP2D6, and CYP3A; details: cited from earlier work
MRP2 = details: cited from earlier work
[3] = MAD Japanese cohort 400 mg q.d. (n = 5)
[4] = b.i.d. cohort 200 mg b.i.d. (n = 7)

## Cn1cc(-c2cn3nccc3c(-c3cnn([C@]4(CC#N)C[C@@H](C#N)C4)c3)n2)cn1 [PF‐06826647]
[1]; MAD 100 mg q.d. (n = 6)
  AEs: 1 n
  AEs leading to permanent discontinuation of study drug: 0 n
  AEs leading to study drug dose reduction or interruption: 0 n
  Participants with AE: 1 (16.7) n (%)
  Participants with TEAEs: Alanine aminotransferase increased: 0 n (%)
  Participants with TEAEs: Blood creatinine increased: 1 (16.7) n (%)
  Participants with TEAEs: Constipation: 0 n (%)
  Participants with TEAEs: Dysuria: 0 n (%)
  Participants with TEAEs: Gastrointestinal disorders (SOC): 0 n (%)
  Participants with TEAEs: Headache: 0 n (%)
  Participants with TEAEs: Investigations (SOC): 1 (16.7) n (%)
  Participants with TEAEs: Nausea: 0 n (%)
  Participants with TEAEs: Nervous system disorders (SOC): 0 n (%)
  Participants with TEAEs: Renal and urinary disorders (SOC): 0 n (%)
  SAEs: 0 n
  Severe AEs: 0 n
[1]; MAD 400 mg q.d. (n = 6)
  AEs: 1 n
  AEs leading to permanent discontinuation of study drug: 0 n
  AEs leading to study drug dose reduction or interruption: 0 n
  Participants with AE: 1 (16.7) n (%)
  Participants with TEAEs: Alanine aminotransferase increased: 0 n (%)
  Participants with TEAEs: Blood creatinine increased: 1 (16.7) n (%)
  Participants with TEAEs: Constipation: 0 n (%)
  Participants with TEAEs: Dysuria: 0 n (%)
  Participants with TEAEs: Gastrointestinal disorders (SOC): 0 n (%)
  Participants with TEAEs: Headache: 0 n (%)
  Participants with TEAEs: Investigations (SOC): 1 (16.7) n (%)
  Participants with TEAEs: Nausea: 0 n (%)
  Participants with TEAEs: Nervous system disorders (SOC): 0 n (%)
  Participants with TEAEs: Renal and urinary disorders (SOC): 0 n (%)
  SAEs: 0 n
  Severe AEs: 0 n
[1]; MAD 1,200 mg q.d. (n = 5)
  AEs: 1 n
  AEs leading to permanent discontinuation of study drug: 0 n
  AEs leading to study drug dose reduction or interruption: 0 n
  Participants with AE: 1 (20.0) n (%)
  Participants with TEAEs: Alanine aminotransferase increased: 0 n (%)
  Participants with TEAEs: Blood creatinine increased: 1 (20.0) n (%)
  Participants with TEAEs: Constipation: 0 n (%)
  Participants with TEAEs: Dysuria: 0 n (%)
  Participants with TEAEs: Headache: 0 n (%)
  Participants with TEAEs: Investigations (SOC): 1 (20.0) n (%)
  Participants with TEAEs: Nausea: 0 n (%)
  Participants with TEAEs: Nervous system disorders (SOC): 0 n (%)
  Participants with TEAEs: Renal and urinary disorders (SOC): 0 n (%)
  SAEs: 0 n
  Severe AEs: 0 n
[1]; [3]
  AEs: 2 n
  AEs leading to permanent discontinuation of study drug: 0 n
  AEs leading to study drug dose reduction or interruption: 0 n
  Participants with AE: 1 (20.0) n (%)
  Participants with TEAEs: Alanine aminotransferase increased: 1 (20.0) n (%)
  Participants with TEAEs: Blood creatinine increased: 0 n (%)
  Participants with TEAEs: Constipation: 0 n (%)
  Participants with TEAEs: Dysuria: 0 n (%)
  Participants with TEAEs: Gastrointestinal disorders (SOC): 0 n (%)
  Participants with TEAEs: Headache: 1 (20.0) n (%)
  Participants with TEAEs: Investigations (SOC): 1 (20.0) n (%)
  Participants with TEAEs: Nausea: 0 n (%)
  Participants with TEAEs: Nervous system disorders (SOC): 1 (20.0) n (%)
  Participants with TEAEs: Renal and urinary disorders (SOC): 0 n (%)
  SAEs: 0 n
  Severe AEs: 0 n
[1]; [4]
  AEs: 3 n
  AEs leading to permanent discontinuation of study drug: 0 n
  AEs leading to study drug dose reduction or interruption: 0 n
  Participants with AE: 3 (42.9) n (%)
  Participants with TEAEs: Alanine aminotransferase increased: 0 n (%)
  Participants with TEAEs: Blood creatinine increased: 3 (42.9) n (%)
  Participants with TEAEs: Constipation: 0 n (%)
  Participants with TEAEs: Dysuria: 0 n (%)
  Participants with TEAEs: Gastrointestinal disorders (SOC): 0 n (%)
  Participants with TEAEs: Headache: 0 n (%)
  Participants with TEAEs: Investigations (SOC): 3 (42.9) n (%)
  Participants with TEAEs: Nausea: 0 n (%)
  Participants with TEAEs: Nervous system disorders (SOC): 0 n (%)
  Participants with TEAEs: Renal and urinary disorders (SOC): 0 n (%)
  SAEs: 0 n
  Severe AEs: 0 n
[2]
  major human clearance pathway: cytochrome P450 (CYP)‐mediated (via CYP1A2, CYP2D6, and CYP3A) metabolism
MRP2
  inhibition of transporter protein MRP2: minimal inhibition
